In ChEMBL document CHEMBL1142373 (J Med Chem, 2008):
In brackets after ≈: the same amount, converted by molar mass.

Legend:
[1] = Cytotoxicity against human KB cells by MTT assay; type: cell-based; conditions: read-out: TC50 (the source's name)
Plasmodium chabaudi [2] = test: Antimalarial activity against Plasmodium chabaudi AS infected CD1 mice (Mus musculus) assessed as suppression of parasitaemia at 10 mg/kg, perorally after 4 days; type: functional; conditions: route oral
Summary of the method: (§1)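 Female CD1 mice (20–25 g) got 0.2 mL i.v. of donor blood diluted to 1% parasitaemia (1 × 10^7 infected erythrocytes/mL). Oral dosing started 2–4 h post-inoculation as a 0.2 mL bolus once daily for 4 days, in 10% Tween-80/EtOH plus sterile PBS. On day 5, Giemsa-stained smears were read by microscopy. % suppression = [(C−T)/C]×100; five mice per group.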

Plasmodium berghei [3] = test: Reduced parasitemia in Plasmodium berghei ANKA infected CD1 mice (Mus musculus) at 10 mg/kg peroral dose after 4 days; type: functional; set-up: scale not given: the % may be the effect or the level left; conditions: route oral; summary of the method: as §1
Plasmodium falciparum [4] = test: Antiplasmodial activity against chloroquine-sensitive Plasmodium falciparum 3D7 by [3H]hypoxanthine incorporation; type: functional, organism-based
Plasmodium falciparum [5] = test: Antiplasmodial activity against chloroquine-resistant Plasmodium falciparum W2 by [3H]hypoxanthine incorporation; type: functional, organism-based
Plasmodium falciparum [6] = test: Antiplasmodial activity against chloroquine-resistant Plasmodium falciparum K1 by [3H]hypoxanthine incorporation; type: functional, organism-based
Plasmodium falciparum [7] = test: Antiplasmodial activity against chloroquine-sensitive Plasmodium falciparum D10 by parasite lactate dehydrogenase assay; conditions: D10, 72 h
[8] = Cytotoxicity against mouse NSO cells after 48 hrs by MTT assay; type: cell-based; conditions: read-out: TC50
Summary of the method: (§2)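 NSO (3000 cells/well) and Daudi (300 cells/well) cells were grown in RPMI 1640 with 5% FCS. Compounds in DMSO were added 12 h after plating and left 48 h. MTT was then added (20 µL of 5 mg/mL stock, 2 h, 37 °C), followed by SDS/DMF lysis buffer overnight, with OD read at 570 nm. TC50 is reported; at least two experiments in triplicate.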

[9] = Cytotoxicity against human Daudi cells after 48 hrs by MTT assay; type: cell-based; conditions: read-out: TC50; summary of the method: as §2
[10] = Cytotoxicity against human lymphocytes after 48 hrs by MTT assay; type: cell-based, Lymphocyte; conditions: read-out: TC50
Summary of the method: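 Donor PBMC were separated on Ficoll-Hypaque and stimulated with 5 µg/mL PHA, then plated at 20000 cells/well. Compounds in DMSO were added 12 h later and left 48 h. Read-out was MTT formazan (2 h, 37 °C), extracted overnight in SDS/DMF buffer, with OD at 570 nm. TC50 is reported; at least two runs in triplicate.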

Plasmodium falciparum [11] = test: Antiplasmodial activity against chloroquine-sensitive Plasmodium falciparum D10 by [3H]hypoxanthine incorporation; type: functional, organism-based
Plasmodium chabaudi [12] = test: Antimalarial activity against Plasmodium chabaudi AS infected CD1 mice (Mus musculus) assessed as suppression of parasitaemia at 50mg/kg, perorally after 4 days; type: functional; summary of the method: as §1
[13] = Lipophilicity, Log D at pH 7.4; type: physicochemical; conditions: buffer
[14] = Lipophilicity, Log D at pH 7.2; type: physicochemical; conditions: buffer
[15] = Lipophilicity, Log D at pH 5.5; type: physicochemical; conditions: buffer
Candida albicans = test: Antifungal activity against Candida albicans; type: functional
Pichia kudriavzevii = test: Antifungal activity against Candida krusei ATCC 6258; type: functional
Candida parapsilosis = test: Antifungal activity against Candida parapsilosis ATCC 22019; type: functional; conditions: Lodderomyces parapsilosis
Cryptococcus neoformans = test: Antifungal activity against Cryptococcus neoformans; type: functional
Aspergillus flavus = test: Antifungal activity against Aspergillus flavus ATCC 204304; type: functional
Aspergillus fumigatus [16] = test: Antifungal activity against Aspergillus fumigatus; type: functional
Plasmodium berghei [17] = test: Reduced parasitemia in Plasmodium berghei ANKA infected CD1 mice (Mus musculus) at 30 mg/kg dose after 4 days; set-up: scale not given: the % may be the effect or the level left
Aspergillus fumigatus [18] = test: Antifungal activity against itraconazole resistant Aspergillus fumigatus; type: functional
Plasmodium berghei [19] = test: Reduced parasitemia in Plasmodium berghei ANKA infected CD1 mice (Mus musculus) at 150 mg/kg peroral dose after 4 days; type: functional; set-up: scale not given: the % may be the effect or the level left; conditions: route oral; summary of the method: as §1

SMILES	CC50 [1] [µM]	IC50 (Plasmodium falciparum [4]) [nM]	IC50 (Plasmodium falciparum [5]) [nM]	IC50 (Plasmodium falciparum [6]) [nM]	IC50 (Plasmodium falciparum [7]) [nM]	other results
CCN(CC)CCCC(C)Nc1ccnc2cc(Cl)ccc12 (centres undefined) [CHLOROQUINE]	207	–	–	–	–	Activity (Plasmodium chabaudi [2]): 100%; Activity (Plasmodium berghei [3]): 89.1%
Clc1ccc2c(C(c3ccccc3)(c3ccc(CN4CCCC4)cc3)n3ccnc3)ccnc2c1 (racemic)	51.8	148	10	60	168	–
CCN(CC)Cc1ccc(C(c2ccccc2)(c2ccc(Cl)cc2)n2ccnc2)cc1 (racemic)	–	–	41.4	0.48	415	–
Clc1cccc(C(c2ccc(CN3CCCC3)cc2)(c2cccs2)n2ccnc2)c1 (racemic)	–	4270	1040	1270	7170	–
Clc1ccc(C(c2ccccc2)(c2ccc(CN3CCNCC3)cc2)n2ccnc2)cc1 (racemic)	–	55.4	–	–	84.1	CC50 at 48 h [8]: 16.2 µM; CC50 at 48 h [9]: 15.8 µM; CC50 at 48 h [10]: 13.7 µM
Clc1cccc(C(c2ccc(CN3CCCC3)cc2)(c2ccoc2)n2ccnc2)c1 (racemic)	–	101	167	–	238	–
Clc1cccc(C(c2ccnc3ccccc23)n2ccnc2)c1 (racemic)	–	> 10000	> 10000	4290	–	IC50 (Plasmodium falciparum [11]): > 10 µM
Clc1cccc(C(c2ccc(CN3CCCC3)cc2)(c2nccs2)n2ccnc2)c1 (racemic)	–	314	1850	66.7	484	CC50 at 48 h [8]: 52.9 µM; CC50 at 48 h [9]: 57.5 µM; CC50 at 48 h [10]: 80.5 µM; Activity (Plasmodium chabaudi [12]): 73.1%
Clc1ccc(C(c2ccc(CN3CCCC3)cc2)(c2ccc(CN3CCCC3)cc2)n2ccnc2)cc1	–	26.1	39.2	11.7	48.4	logD [13]: 1.56; logD [14]: 1.4; logD [15]: 0.67; MIC (Candida albicans): > 32 µg/mL; MIC (Pichia kudriavzevii): > 32 µg/mL; MIC (Candida parapsilosis): > 32 µg/mL; MIC (Cryptococcus neoformans): > 32 µg/mL; MIC (Aspergillus flavus): > 32 µg/mL; MIC (Aspergillus fumigatus [16]): > 32 µg/mL; CC50 at 48 h [8]: 47 µM; CC50 at 48 h [9]: 58.7 µM; CC50 at 48 h [10]: 68.5 µM; Activity (Plasmodium chabaudi [12]): 94%
Clc1ccc(C(c2ccccc2)(c2ccc(CN3CCCC3)cc2)n2ccnc2)cc1 (racemic)	–	–	–	–	–	logD [13]: 3.33; logD [14]: 3.13; logD [15]: 1.72; MIC (Candida albicans): 32 µg/mL (≈ 74.8 µM); MIC (Pichia kudriavzevii): 16 µg/mL (≈ 37.4 µM); MIC (Candida parapsilosis): 32 µg/mL (≈ 74.8 µM); MIC (Cryptococcus neoformans): 32 µg/mL (≈ 74.8 µM); MIC (Aspergillus flavus): > 32 µg/mL; MIC (Aspergillus fumigatus [16]): > 32 µg/mL; CC50 at 48 h [8]: 51.5 µM; CC50 at 48 h [9]: 58.5 µM; CC50 at 48 h [10]: 70.3 µM; Activity (Plasmodium chabaudi [12]): 94.8%; Activity (Plasmodium berghei [17]): 37.6%
Clc1cccc(C(c2ccc(CN3CCNCC3)cc2)n2ccnc2)c1 (racemic)	–	411	327	354	516	–
Clc1cccc(C(c2ccncc2)(c2ccc(CN3CCCC3)cc2)n2ccnc2)c1 (racemic)	–	587	415	510	1230	–
CCN(CC)Cc1ccc(C(c2cccc(Cl)c2)n2ccnc2)cc1 (racemic)	–	1290	452	282	1890	–
Clc1ccc(C(c2ccccc2)(c2ccc(CN3CCOCC3)cc2)n2ccnc2)cc1 (racemic)	–	561	–	–	726	CC50 at 48 h [8]: 16 µM; CC50 at 48 h [9]: 15.6 µM; CC50 at 48 h [10]: 13.3 µM
c1ccc2c(C(c3ccc(CN4CCCC4)cc3)n3ccnc3)ccnc2c1 (racemic)	–	5030	1790	379	7480	–
Clc1ccc(C(c2ccc(CN3CCCC3)cc2)(c2cccs2)n2ccnc2)cc1 (racemic)	–	3570	6690	1780	1360	–
Clc1cccc(C(c2ccc(CN3CCCC3)cc2)(c2ccccn2)n2ccnc2)c1 (racemic)	27.2	349	157	155	619	–
Clc1ccc(C(c2ccccc2)(c2ccc(CN3CCCC3)cc2)N2CCNCC2)cc1 (racemic)	20.9	3840	1560	3510	–	IC50 (Plasmodium falciparum [11]): > 10 µM
Fc1ccc(C(c2ccc(Cl)cc2)(c2ccc(CN3CCCC3)cc2)n2ccnc2)cc1 (racemic)	8.2	82	1.5	380	118	–
Fc1ccc(C(c2ccc(CN3CCCC3)cc2)(c2ccnc3cc(Cl)ccc23)n2ccnc2)cc1 (racemic)	33	66.9	2	67	85.8	MIC (Candida albicans): 8 µg/mL (≈ 16.1 µM); MIC (Pichia kudriavzevii): > 32 µg/mL; MIC (Candida parapsilosis): > 32 µg/mL; MIC (Cryptococcus neoformans): > 32 µg/mL; MIC (Aspergillus flavus): > 32 µg/mL; MIC (Aspergillus fumigatus [16]): > 32 µg/mL; Activity (Plasmodium chabaudi [12]): 99.4%
Clc1ccccc1C(c1ccccc1)(c1ccccc1)n1ccnc1 [CLOTRIMAZOLE]	88.1	–	–	–	–	MIC (Candida albicans): 0.03 µg/mL (≈ 0.087 µM); MIC (Pichia kudriavzevii): 2 µg/mL (≈ 5.8 µM); MIC (Candida parapsilosis): 2 µg/mL (≈ 5.8 µM); MIC (Cryptococcus neoformans): 2 µg/mL (≈ 5.8 µM); MIC (Aspergillus flavus): 4 µg/mL (≈ 11.6 µM); MIC (Aspergillus fumigatus [16]): 4 µg/mL (≈ 11.6 µM); MIC (Aspergillus fumigatus [18]): 4 µg/mL (≈ 11.6 µM); Activity (Plasmodium chabaudi [12]): 6%; Activity (Plasmodium berghei [19]): 28.3%
CCN(CC)Cc1ccc(C(c2cccc(Cl)c2)n2cncn2)cc1 (racemic)	–	> 10000	> 10000	3700	–	IC50 (Plasmodium falciparum [11]): > 10 µM
Clc1ccc2c(C(c3ccc(CN4CCCC4)cc3)n3ccnc3)ccnc2c1 (racemic)	–	1810	1170	745	1630	–
Clc1ccc(C(c2ccc(CN3CCCC3)cc2)(c2nccs2)n2ccnc2)cc1 (racemic)	64.2	177	80	180	300	–
Clc1ccc(C(c2ccccc2)(c2ccc(CN3CCCC3)cc2)n2cnc3ccccc32)cc1 (racemic)	–	379	376	23	1030	–
CC(C)(C)OC(=O)N1CCN(Cc2ccc(C(c3cccc(Cl)c3)n3ccnc3)cc2)CC1 (racemic)	–	4110	1520	1070	5260	–
